Reference: ChEMBL document CHEMBL1137280, “Synthesis and structure-activity studies of novel benzocycloheptanone oxazolidinone antibacterial agents” (Bioorg Med Chem Lett, 2006)
In brackets after ≈: the same amount, converted by molar mass.

How the values were obtained:
Type in all cases: functional
Escherichia coli = assay: Antibacterial activity against Escherichia coli by transcription and translation assay
How it was run: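 Coupled in vitro transcription and translation system from Escherichia coli with a luciferase reporter; inhibition is read as loss of luciferase signal.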

Staphylococcus aureus = assay: Antibacterial activity against Staphylococcus aureus UC-76 SA-1
How it was run: (§1)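 MIC determined by broth microdilution following Clinical and Laboratory Standards Institute (formerly NCCLS) guidelines, across a panel of Gram-positive and fastidious Gram-negative organisms.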

Streptococcus pneumoniae = assay: Antibacterial activity against Streptococcus pneumoniae SVI SP-3; how it was run: as §1
Streptococcus pyogenes = assay: Antibacterial activity against Streptococcus pyogenes C-203; how it was run: as §1
Enterococcus faecalis = assay: Antibacterial activity against Enterococcus faecalis MGH-2 EF1-1; how it was run: as §1
Haemophilus influenzae = assay: Antibacterial activity against Haemophilus influenzae HI3542; conditions: HI-3542; how it was run: as §1
Moraxella catarrhalis = assay: Antibacterial activity against Moraxella catarrhalis BC-3531; how it was run: as §1

Structure (SMILES) | IC50 (Escherichia coli) [µM] | MIC (Staphylococcus aureus) [µg/mL] | MIC (Streptococcus pneumoniae) [µg/mL] | MIC (Streptococcus pyogenes) [µg/mL] | MIC (Enterococcus faecalis) [µg/mL] | MIC (Haemophilus influenzae) [µg/mL] | MIC (Moraxella catarrhalis) [µg/mL]
CC(=O)NC[C@H]1CN(c2ccc3c(c2)CCCCC3)C(=O)O1 | 8 | 64 (≈ 212 µM) | 8 (≈ 26.5 µM) | 2 (≈ 6.61 µM) | > 64 | – | –
CC(=O)NC[C@H]1CN(c2cnc3c(c2)CCCCC3=O)C(=O)O1 | 13 | 8 (≈ 25.2 µM) | 16 (≈ 50.4 µM) | 4 (≈ 12.6 µM) | 8 (≈ 25.2 µM) | – | –
CC(=O)NC[C@H]1CN(c2ccc3c(c2)CCCC=C3)C(=O)O1 | 1.3 | 1 (≈ 3.33 µM) | 0.5 (≈ 1.66 µM) | 0.5 (≈ 1.66 µM) | 1 (≈ 3.33 µM) | – | –
CC(=O)NC[C@H]1CN(c2ccc3c(c2)CCCCC3=O)C(=O)O1 | 3.9 | 1 (≈ 3.16 µM) | 0.5 (≈ 1.58 µM) | 0.5 (≈ 1.58 µM) | 0.5 (≈ 1.58 µM) | – | –
CC(=O)NC[C@H]1CN(c2ccc3c(c2)C(=O)CCC3)C(=O)O1 | 4 | 32 (≈ 106 µM) | 8 (≈ 26.5 µM) | 16 (≈ 52.9 µM) | 16 (≈ 52.9 µM) | – | –
CC(=O)NC[C@H]1CN(c2ccc3c(c2)CCC/C(=C\c2cccn2C)C3=O)C(=O)O1 | 1.6 | 1 (≈ 2.45 µM) | 0.25 (≈ 0.614 µM) | – | 0.5 (≈ 1.23 µM) | 16 (≈ 39.3 µM) | 4 (≈ 9.82 µM)
CC(=O)NC[C@H]1CN(c2ccc3c(c2)CCC/C(=C\c2ccc(CCO)cc2)C3=O)C(=O)O1 | 2.6 | 1 (≈ 2.23 µM) | 0.25 (≈ 0.557 µM) | – | 0.5 (≈ 1.11 µM) | 16 (≈ 35.7 µM) | 4 (≈ 8.92 µM)
CC(=O)NC[C@H]1CN(c2ccc3c(c2)CCC/C(=C\c2ccc(F)cc2)C3=O)C(=O)O1 | 2.7 | 0.5 (≈ 1.18 µM) | 0.25 (≈ 0.592 µM) | – | 0.5 (≈ 1.18 µM) | 2 (≈ 4.73 µM) | 2 (≈ 4.73 µM)
CC(=O)NC[C@H]1CN(c2ccc3c(c2F)CCCCC3=O)C(=O)O1 | 8.9 | 16 (≈ 47.9 µM) | 4 (≈ 12 µM) | 8 (≈ 23.9 µM) | 8 (≈ 23.9 µM) | – | –
CC(=O)NC[C@H]1CN(c2ccc3c(c2)CCC/C(=C\c2ccc(O)cc2)C3=O)C(=O)O1 | 0.95 | 0.5 (≈ 1.19 µM) | 0.125 (≈ 0.297 µM) | – | 0.5 (≈ 1.19 µM) | 8 (≈ 19 µM) | 2 (≈ 4.76 µM)
CC(=O)NC[C@H]1CN(c2ccc3c(c2)CCC/C(=C\c2ccncc2)C3=O)C(=O)O1 | 1.7 | 1 (≈ 2.47 µM) | 0.5 (≈ 1.23 µM) | – | 1 (≈ 2.47 µM) | 16 (≈ 39.5 µM) | 8 (≈ 19.7 µM)
CC(=O)NC[C@H]1CN(c2cc3c(cc2F)C(=O)CCCC3)C(=O)O1 | 90 | 64 (≈ 191 µM) | 32 (≈ 95.7 µM) | 32 (≈ 95.7 µM) | 64 (≈ 191 µM) | – | –
CC(=O)NC[C@H]1CN(c2ccc3c(c2)CCCCCC3=O)C(=O)O1 | 5.9 | 4 (≈ 12.1 µM) | 4 (≈ 12.1 µM) | 2 (≈ 6.05 µM) | 8 (≈ 24.2 µM) | – | –
CC(=O)NC[C@H]1CN(c2ccc3c(c2)CCC/C(=C\c2ccc(OCCCN(C)C)cc2)C3=O)C(=O)O1 | 1.2 | 1 (≈ 1.98 µM) | 0.125 (≈ 0.247 µM) | – | 0.5 (≈ 0.989 µM) | 16 (≈ 31.6 µM) | 4 (≈ 7.91 µM)
CC(=O)NC[C@H]1CN(c2ccc3c(c2)CCC/C(=C\c2ccc(OCCN(C)C)cc2)C3=O)C(=O)O1 | 1.5 | 2 (≈ 4.07 µM) | 0.25 (≈ 0.509 µM) | – | 2 (≈ 4.07 µM) | 32 (≈ 65.1 µM) | 8 (≈ 16.3 µM)
CC(=O)NC[C@H]1CN(c2cc(F)c3c(c2)CCCCC3=O)C(=O)O1 | 9.4 | 8 (≈ 23.9 µM) | 2 (≈ 5.98 µM) | 2 (≈ 5.98 µM) | 4 (≈ 12 µM) | – | –
CC(=O)NC[C@H]1CN(c2cc(F)c3c(c2F)CCCCC3=O)C(=O)O1 | 14 | 32 (≈ 90.8 µM) | 8 (≈ 22.7 µM) | 16 (≈ 45.4 µM) | 16 (≈ 45.4 µM) | – | –
CC(=O)NC[C@H]1CN(c2ccc3c(c2)CCC/C(=C\c2ccccc2)C3=O)C(=O)O1 | 2.7 | 1 (≈ 2.47 µM) | 0.25 (≈ 0.618 µM) | – | 0.5 (≈ 1.24 µM) | 16 (≈ 39.6 µM) | 4 (≈ 9.89 µM)
CC(=O)NC[C@H]1CN(c2ccc3c(c2)CCC/C(=C\c2ccsc2)C3=O)C(=O)O1 | 1.1 | 2 (≈ 4.87 µM) | 0.125 (≈ 0.305 µM) | – | 0.5 (≈ 1.22 µM) | 2 (≈ 4.87 µM) | 1 (≈ 2.44 µM)
CC(=O)NC[C@H]1CN(c2cc(F)c3c(c2)CCCC=C3)C(=O)O1 | 9.3 | 2 (≈ 6.28 µM) | 1 (≈ 3.14 µM) | 1 (≈ 3.14 µM) | 2 (≈ 6.28 µM) | – | –
CC(=O)NC[C@H]1CN(c2ccc3c(c2)CCC/C(=C\c2cccc(C#N)c2)C3=O)C(=O)O1 | 1.7 | 0.5 (≈ 1.16 µM) | 0.25 (≈ 0.582 µM) | – | 0.25 (≈ 0.582 µM) | 32 (≈ 74.5 µM) | 2 (≈ 4.66 µM)
CC(=O)NC[C@H]1CN(c2ccc3c(c2)CCC/C(=C\c2ccc(S(C)(=O)=O)cc2)C3=O)C(=O)O1 | 2.8 | 1 (≈ 2.07 µM) | 0.25 (≈ 0.518 µM) | – | 0.5 (≈ 1.04 µM) | 16 (≈ 33.2 µM) | 4 (≈ 8.29 µM)
CC(=O)NC[C@H]1CN(c2ccc(C(C)=O)cc2)C(=O)O1 [DUP-721] | 7.5 | 2 (≈ 7.24 µM) | 2 (≈ 7.24 µM) | 1 (≈ 3.62 µM) | 2 (≈ 7.24 µM) | – | –
CC(=O)NC[C@H]1CN(c2ccc(N3CCOCC3)c(F)c2)C(=O)O1 [LINEZOLID] | 3.3 | – | – | 1 (≈ 2.96 µM) | – | 16 (≈ 47.4 µM) | –
CC(=O)NC[C@H]1CN(c2ccc3c(c2)CCC3=O)C(=O)O1 [PNU-82965] | 21 | 8 (≈ 27.7 µM) | 2 (≈ 6.94 µM) | 2 (≈ 6.94 µM) | 8 (≈ 27.7 µM) | – | –
